PMC2196299 (The Journal of Experimental Medicine, 1997)

Key:
[1] = target: T1, murine TAP (Mus musculus, UniProt P21958+P36371); settings: cited from earlier work
T1 sequence (P21958 1-724): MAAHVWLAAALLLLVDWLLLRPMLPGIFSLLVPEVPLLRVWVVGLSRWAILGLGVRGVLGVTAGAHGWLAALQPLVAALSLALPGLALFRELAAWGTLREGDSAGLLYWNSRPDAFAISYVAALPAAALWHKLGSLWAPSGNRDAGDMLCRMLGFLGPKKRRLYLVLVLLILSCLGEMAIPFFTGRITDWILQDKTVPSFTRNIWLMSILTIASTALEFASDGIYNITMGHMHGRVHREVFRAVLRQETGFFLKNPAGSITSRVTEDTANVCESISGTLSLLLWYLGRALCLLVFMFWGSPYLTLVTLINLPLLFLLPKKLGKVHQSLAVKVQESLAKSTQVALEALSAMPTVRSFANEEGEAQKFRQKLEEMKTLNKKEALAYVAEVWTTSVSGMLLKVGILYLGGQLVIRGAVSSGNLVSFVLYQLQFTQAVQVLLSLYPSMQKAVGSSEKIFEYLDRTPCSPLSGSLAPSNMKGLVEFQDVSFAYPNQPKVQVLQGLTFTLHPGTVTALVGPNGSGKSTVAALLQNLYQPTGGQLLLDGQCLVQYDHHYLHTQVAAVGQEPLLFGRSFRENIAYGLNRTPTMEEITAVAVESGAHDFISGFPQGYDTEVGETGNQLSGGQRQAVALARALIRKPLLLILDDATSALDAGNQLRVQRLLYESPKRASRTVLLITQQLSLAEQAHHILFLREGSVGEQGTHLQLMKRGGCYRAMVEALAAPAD
T1 sequence (P36371 1-702): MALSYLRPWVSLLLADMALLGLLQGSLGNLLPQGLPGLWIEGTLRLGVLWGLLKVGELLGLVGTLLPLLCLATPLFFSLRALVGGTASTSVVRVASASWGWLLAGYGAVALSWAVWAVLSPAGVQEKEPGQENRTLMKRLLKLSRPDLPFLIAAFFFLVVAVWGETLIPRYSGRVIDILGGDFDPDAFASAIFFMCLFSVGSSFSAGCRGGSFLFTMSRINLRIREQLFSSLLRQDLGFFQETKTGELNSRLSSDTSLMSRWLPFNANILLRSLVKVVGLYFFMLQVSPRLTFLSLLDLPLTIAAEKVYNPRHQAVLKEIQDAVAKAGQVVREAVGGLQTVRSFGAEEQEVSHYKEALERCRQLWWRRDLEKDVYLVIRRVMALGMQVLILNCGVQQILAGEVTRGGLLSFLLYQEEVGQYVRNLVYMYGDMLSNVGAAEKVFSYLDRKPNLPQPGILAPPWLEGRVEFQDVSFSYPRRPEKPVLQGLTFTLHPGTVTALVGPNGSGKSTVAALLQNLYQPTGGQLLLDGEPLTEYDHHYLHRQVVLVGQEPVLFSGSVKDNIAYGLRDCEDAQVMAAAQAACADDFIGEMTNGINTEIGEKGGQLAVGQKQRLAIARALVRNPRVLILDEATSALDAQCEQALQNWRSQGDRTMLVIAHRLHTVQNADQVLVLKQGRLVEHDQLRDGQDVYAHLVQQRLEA

[2] = target: T2, human TAP (Homo sapiens, UniProt Q03518+Q03519); assay: TAP-dependent peptide translocation assay in SLO-permeabilized human cells; assay type: cell-based
T2 sequence (Q03518 1-748): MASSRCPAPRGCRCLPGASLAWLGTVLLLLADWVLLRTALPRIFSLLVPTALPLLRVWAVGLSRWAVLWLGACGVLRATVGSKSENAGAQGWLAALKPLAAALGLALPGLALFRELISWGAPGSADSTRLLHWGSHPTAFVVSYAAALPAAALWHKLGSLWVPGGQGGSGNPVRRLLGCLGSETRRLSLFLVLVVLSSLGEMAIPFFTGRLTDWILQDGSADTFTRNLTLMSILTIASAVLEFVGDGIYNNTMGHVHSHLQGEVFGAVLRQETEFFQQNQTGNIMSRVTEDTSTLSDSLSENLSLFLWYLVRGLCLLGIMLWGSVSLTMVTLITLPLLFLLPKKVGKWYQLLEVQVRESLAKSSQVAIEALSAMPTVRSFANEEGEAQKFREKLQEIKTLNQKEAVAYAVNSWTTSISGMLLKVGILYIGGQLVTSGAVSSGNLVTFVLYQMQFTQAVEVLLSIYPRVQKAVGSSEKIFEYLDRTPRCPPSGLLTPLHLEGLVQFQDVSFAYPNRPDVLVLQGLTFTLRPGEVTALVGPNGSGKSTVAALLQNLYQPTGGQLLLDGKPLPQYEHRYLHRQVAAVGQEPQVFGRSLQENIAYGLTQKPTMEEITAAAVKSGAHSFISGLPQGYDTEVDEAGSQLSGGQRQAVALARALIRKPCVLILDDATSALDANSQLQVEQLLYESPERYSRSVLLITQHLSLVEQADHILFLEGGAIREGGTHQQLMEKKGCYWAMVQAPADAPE
T2 sequence (Q03519 1-686): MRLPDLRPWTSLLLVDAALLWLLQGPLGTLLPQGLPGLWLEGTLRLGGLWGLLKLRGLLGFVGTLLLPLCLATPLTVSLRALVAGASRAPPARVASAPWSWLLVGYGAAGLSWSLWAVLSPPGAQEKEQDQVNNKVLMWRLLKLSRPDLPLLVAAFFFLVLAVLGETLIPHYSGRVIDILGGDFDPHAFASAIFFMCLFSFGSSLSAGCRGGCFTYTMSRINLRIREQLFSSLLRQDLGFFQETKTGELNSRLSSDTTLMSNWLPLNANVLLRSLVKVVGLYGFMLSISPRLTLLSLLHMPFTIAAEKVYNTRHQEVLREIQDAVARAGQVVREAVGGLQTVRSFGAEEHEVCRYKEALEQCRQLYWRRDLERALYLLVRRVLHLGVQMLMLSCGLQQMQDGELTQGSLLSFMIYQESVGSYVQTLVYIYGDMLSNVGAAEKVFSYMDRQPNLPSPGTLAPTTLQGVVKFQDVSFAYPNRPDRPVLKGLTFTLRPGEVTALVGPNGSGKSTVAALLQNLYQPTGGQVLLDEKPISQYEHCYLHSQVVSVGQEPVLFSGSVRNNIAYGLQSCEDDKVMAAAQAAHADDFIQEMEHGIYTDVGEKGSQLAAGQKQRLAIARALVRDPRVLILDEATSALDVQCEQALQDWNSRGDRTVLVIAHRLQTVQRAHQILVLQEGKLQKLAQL
Outline: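 Hmy2.C1R cells washed in KCl/Hepes transport buffer (pH 7.3) at 4°C, then permeabilized with streptolysin O (2 U/ml, 10 min, 37°C). 10^6 cells/sample incubated 10 min at 37°C with chloramine T-iodinated peptide library, ATP-generating system and test compound (3.3 μM, or a concentration series). Stopped with ice-cold EDTA/azide buffer, NP-40 lysed, Con A–Sepharose capture, γ counting. Percent of no-inhibitor transport, duplicates.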

[3] = target: T3, human TAP1+2 (Homo sapiens, UniProt Q03518+Q03519); assay type: binding
T3 sequence (Q03518 1-748): T2 sequence (Q03518 1-748)
T3 sequence (Q03519 1-686): T2 sequence (Q03519 1-686)

Substance	ability to block or inhibit mouse TAP [1]	TAP subunits labeled by cross-linking [3]	other results
ICP47: herpes simplex virus immediate early protein, 87–amino acid cytosolic polypeptide, inhibitor of TAP	inability	–	–
rICP47: recombinant ICP47 from HSV-1	unable to block	–	–
1–35: peptide corresponding to residues 1–35 of ICP47	–	–	concentration at which full inhibition had just been reached ([2]; human cell line Hmy2.C1R, chosen for the alanine scan, Fig. 3 D): 3.3 µM
1–35 Tpa: 1–35-mer polypeptide with photoactivable phenylalanine analogue Tpa coupled to its NH2 terminus	–	Both TAP1 and TAP2 subunits were photolabeled	block of TAP function compared with the unmodified 1–35 polypeptide ([2]; data not shown): less efficiently
^125I-labeled Tyr21 1–35 polypeptide: 1–35 polypeptide labeled with 125I at Tyr 21	–	only TAP1 crosslinks	–
N-acetylated ICP47-1–53: ICP47-1–53 N-acetylated on the resin	–	–	effect of N-acetylation on the ability to inhibit TAP ([2]; human cell line Hmy2.C1R, compared with 1–53 polypeptide, Fig. 3 E): no effect
